Among the data in ChEMBL document CHEMBL1127789, “Synthesis, NMDA receptor antagonist activity, and anticonvulsant action of 1-aminocyclobutanecarboxylic acid derivatives” (1994) are Ratio and ED50 values, retold here.

The nature of assay [1]: Equipotent molar ratio relative to D-AP5 (1.0) on neonatal rat motoneurones. The class given is functional.
The nature of assay [2]: Equipotent molar ratio relative to D-AP5 (1.0) on neonatal rat motoneurones.; inactive. It counts as functional. The essentials: (§1)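 Isolated neonatal rat spinal cord in vitro, recording from motoneurones. Antagonist potency is given as an equipotent molar ratio against D-AP5, with D-AP5 set to 1.0.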
Assay [3] is described as follows: Equipotent molar ratio relative to D-AP5 (1.0) on neonatal rat motoneurones. The class given is functional. The essentials:
as §1

The test system of a further assay is Mus musculus. Nature of the assay: (§2) Tested for anticonvulsant activity following intracerebroventricular administration against sound-induced clonic convulsions in DBA/2 mice. It counts as functional. The essentials:
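Intracerebroventricular dosing in DBA/2 mice at several doses, 7–11 mice per drug. Mice were exposed to sound, and protection against clonic (audiogenic) seizures was scored. Values were derived from dose–response data with 95% confidence limits. Overt behaviour (ataxia) and rectal temperature were also monitored.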

A short description of assay [4]: as §2. The class given is functional, Mus musculus. The essentials: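 Intracerebroventricular injection in DBA/2 mice, 7–11 mice per compound, several doses per compound. Read-out is protection against sound-induced (audiogenic) clonic seizures. Values carry 95% confidence limits. Overt behaviour (ataxia) and rectal temperature were also noted.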

Calls of active or inactive are those of the source. The calls are words filed in the database; no cut-off is given here.

Regarding `N[C@]1(C(=O)O)C[C@H](C(=O)CP(=O)(O)O)C1`, the Ratio in assay [1] is listed as 0.33.

Consider `N[C@]1(C(=O)O)C[C@@](C(=O)O)(C2CC2C(=O)O)C1` (some centres undefined), for which, in assay [2], the Ratio entry was “inactive”.

For the compound `N[C@]1(C(=O)O)C[C@@H](CCP(=O)(O)O)C1`, the Ratio in assay [1] is given as 1.1.

Regarding `N[C@]1(C(=O)O)C[C@@H](CCC(=O)O)C1`, the Ratio in assay [3] turned out to be 7.9.

Regarding `N[C@]1(C(=O)O)C[C@H](CCP(=O)(O)O)C1`, the Ratio in assay [1] came out at 0.32.

For `N[C@@H](CCCP(=O)(O)O)C(=O)O`, the Ratio in assay [3] is recorded as 1.

As to `N[C@]1(C(=O)O)C[C@H](CCC(=O)O)C1`, the Ratio in assay [3] is given as 1.8.

As to `N[C@]1(C(=O)O)C[C@@H](C(=O)CP(=O)(O)O)C1`, in assay [1], the Ratio is 4.2.

For `N[C@]1(C(=O)O)C[C@](C(=O)O)(C2CC2C(=O)O)C1` (some centres undefined), the ED50 with Mus musculus is 0.089 µg; in assay [4], 0.36 nmol. Also, the Ratio in assay [1] is 0.28.

For `O=C(O)C1CN(CCCP(=O)(O)O)CCN1` (racemic), the Ratio in assay [1] was found to be 0.2.

In the case of `NC1(C(=O)O)CC([C@@H](O)CP(=O)(O)O)C1` (some centres undefined), the Ratio in assay [1] is 0.39.

As for `NC1(C(=O)O)CC([C@H](O)CP(=O)(O)O)C1` (some centres undefined), the Ratio in assay [1] amounted to 1.
